Source: ChEMBL document CHEMBL1147105, “In vitro and in vivo activities of PD 0305970 and PD 0326448, new bacterial gyrase/topoisomerase inhibitors with potent antibacterial activities versus multidrug-resistant gram-positive and fastidious organism groups” (2007)

Columns and labels:
Klebsiella pneumoniae [1] = test: Antibacterial activity against Klebsiella pneumoniae; format: functional
Method in brief: (§1)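 Broth microdilution MIC following CLSI guidelines, in cation-adjusted Mueller-Hinton broth, incubated at 35°C. Recent clinical isolates and reference strains, with identity confirmed by automated and standard microbiological methods. Results reported as MIC range, MIC50 and MIC90.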

Haemophilus influenzae [2] = test: Antibacterial activity against beta-lactamase negative Haemophilus influenzae; format: functional
Method in brief: (§2)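 Broth microdilution MIC following CLSI guidelines, in Haemophilus test medium at 35°C.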

Finegoldia magna = test: Antibacterial activity against Peptostreptococcus magnus; format: functional
Method in brief: (§3)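 Anaerobic broth microdilution MIC following CLSI guidelines, in supplemented Brucella broth. Run in an anaerobe chamber under 5% CO2, 5% H2 and 90% N2 at 35°C, and read after 48 h. Reported as MIC range, MIC50 and MIC90.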

Streptococcus pneumoniae [3] = test: Antibacterial activity against penicillin-susceptible Streptococcus pneumoniae; format: functional
Method in brief: (§4)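 Broth microdilution MIC per CLSI guidelines, incubated at 35°C. Cation-adjusted Mueller-Hinton broth for nonfastidious organisms and staphylococci. Streptococci tested in the same broth with 3% lysed horse blood. Anaerobes tested in supplemented Brucella broth inside an anaerobe chamber (5% CO2, 5% H2, 90% N2), read after 48 h. Strains were mainly recent clinical isolates with confirmed identity.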

Enterococcus faecalis [4] = test: Antibacterial activity against beta-lactamase positive Enterococcus faecalis; format: functional
Method in brief: (§5)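 MIC by CLSI broth microdilution for nonfastidious organisms, in cation-adjusted Mueller-Hinton broth incubated at 35°C.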

Proteus vulgaris = test: Antibacterial activity against Proteus vulgaris; format: functional; method in brief: as §1
Staphylococcus aureus [5] = test: Antibacterial activity against vancomycin-intermediate Staphylococcus aureus; format: functional; method in brief: as §4
Enterococcus faecium [6] = test: Antibacterial activity against VanB-resistant Enterococcus faecium; format: functional; method in brief: as §4
Haemophilus influenzae [7] = test: Antibacterial activity against beta-lactamase positive Haemophilus influenzae; format: functional; method in brief: as §2
Streptococcus pneumoniae [8] = test: Antibacterial activity against levofloxacin-resistant Streptococcus pneumoniae; format: functional; method in brief: as §4
[9] = tested on: Peptostreptococcus anaerobius; test: Antibacterial activity against Peptostreptococcus anaerobius; format: functional; method in brief: as §3
[10] = tested on: Prevotella melaninogenica; test: Antibacterial activity against Prevotella melaninogenica; format: functional; method in brief: as §3
Streptococcus salivarius = test: Antibacterial activity against Streptococcus salivarius; format: functional
Method in brief: (§6)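 Broth microdilution MIC following CLSI guidelines, in cation-adjusted Mueller-Hinton broth with 3% lysed horse blood. Plates incubated at 35°C. Clinical isolates and reference strains, with identity confirmed by standard microbiological methods.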

Prevotella buccae = test: Antibacterial activity against Prevotella buccae; format: functional; conditions: Segatella buccae; method in brief: as §3
Serratia marcescens = test: Antibacterial activity against Serratia marcescens; format: functional; method in brief: as §1
Salmonella typhimurium = test: Antibacterial activity against Salmonella enterica serovar Typhimurium; format: functional, Salmonella enterica subsp. enterica serovar Typhimurium; method in brief: as §1
Neisseria meningitidis = test: Antibacterial activity against Neisseria meningitidis; format: functional
Method in brief: (§7)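 MIC by broth microdilution in gonococcal broth, incubated at 35°C in 5% CO2. Reported as MIC range, MIC50 and MIC90.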

Klebsiella aerogenes = test: Antibacterial activity against Enterobacter aerogenes; format: functional; method in brief: as §1
Prevotella corporis = test: Antibacterial activity against Prevotella corporis; format: functional; method in brief: as §3
Neisseria gonorrhoeae = test: Antibacterial activity against Neisseria gonorrhoeae; format: functional; method in brief: as §7
[11] = tested on: Stenotrophomonas maltophilia; test: Antibacterial activity against Stenotrophomonas maltophilia; format: functional; method in brief: as §1
Streptococcus equinus = test: Antibacterial activity against Streptococcus bovis; format: functional; method in brief: as §6
Legionella pneumophila = test: Antibacterial activity against Legionella pneumophila; format: functional
Method in brief: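 Broth microdilution MIC per CLSI guidelines, run in buffered yeast extract α-ketoglutarate broth at 35°C and read after 48 h.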

Corynebacterium sp. = test: Antibacterial activity against Corynebacterium sp.; format: functional
Method in brief: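 Broth microdilution MIC following CLSI guidelines, in cation-adjusted Mueller-Hinton broth containing 3% lysed horse blood, incubated at 35°C. Clinical isolates with identity confirmed. Reported as MIC range, MIC50 and MIC90.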

Fusobacterium sp. = test: Antibacterial activity against Fusobacterium sp.; format: functional; method in brief: as §3
Acinetobacter sp. = test: Antibacterial activity against Acinetobacter sp.; format: functional; method in brief: as §1
[12] = tested on: Parabacteroides distasonis; test: Antimicrobial activity against Bacteroides distasonis; format: functional
Method in brief: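 Anaerobic broth microdilution MIC following CLSI guidelines, in supplemented Brucella broth. Incubated at 35°C in a chamber under 5% CO2, 5% H2 and 90% N2. Read after 48 h.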

Pseudomonas aeruginosa = test: Antibacterial activity against Pseudomonas aeruginosa; format: functional; method in brief: as §1
Enterococcus faecalis [13] = test: Antibacterial activity against VanA-resistant Enterococcus faecalis; format: functional; method in brief: as §4
[14] = tested on: Staphylococcus epidermidis; test: Antibacterial activity against oxacillin-resistant Staphylococcus epidermidis; format: functional; method in brief: as §4
Enterococcus faecium [15] = test: Antibacterial activity against VanA-resistant Enterococcus faecium; format: functional; method in brief: as §4
Prevotella sp. = test: Antibacterial activity against Prevotella sp.; format: functional; method in brief: as §3
Citrobacter koseri = test: Antibacterial activity against Citrobacter diversus; format: functional; method in brief: as §1
Enterobacter cloacae = test: Antibacterial activity against Enterobacter cloacae; format: functional; method in brief: as §1
Morganella morganii = test: Antibacterial activity against Morganella morganii; format: functional; method in brief: as §1
Shigella sonnei = test: Antibacterial activity against Shigella sonnei; format: functional; method in brief: as §1
Staphylococcus aureus [16] = test: Antibacterial activity against oxacillin and levofloxacin-resistant Staphylococcus aureus; format: functional; method in brief: as §4
Streptococcus pneumoniae [17] = test: Antibacterial activity against penicillin-intermediate resistant Streptococcus pneumoniae; format: functional; method in brief: as §4
Clostridium perfringens = test: Antibacterial activity against Clostridium perfringens; format: functional; method in brief: as §4
[18] = tested on: Staphylococcus epidermidis; test: Antibacterial activity against oxacillin-susceptible Staphylococcus epidermidis; format: functional; method in brief: as §5
Streptococcus pneumoniae [19] = test: Antibacterial activity against penicillin-resistant Streptococcus pneumoniae; format: functional; method in brief: as §4
Staphylococcus aureus [20] = test: Antibacterial activity against oxacillin-resistant Staphylococcus aureus; format: functional; method in brief: as §4
Streptococcus pyogenes = test: Antibacterial activity against Streptococcus pyogenes; format: functional; method in brief: as §6
Proteus mirabilis = test: Antibacterial activity against Proteus mirabilis; format: functional; method in brief: as §1
Escherichia coli = test: Antibacterial activity against Escherichia coli; format: functional; method in brief: as §1
Streptococcus mitis = test: Antibacterial activity against Streptococcus mitis; format: functional; method in brief: as §6
Klebsiella pneumoniae [21] = test: Antibacterial activity against beta-lactamase positive Klebsiella pneumoniae; format: functional; method in brief: as §5

COc1c(N2CCNC(C)C2)c(F)cc2c(=O)c(C(=O)O)cn(C3CC3)c12 (stereo not given) [GATIFLOXACIN]
0.125 µg/mL: MIC [18]
0.03 µg/mL: MIC50 (Salmonella typhimurium) | MIC50 (Acinetobacter sp.) | MIC50 (Citrobacter koseri) | MIC50 (Shigella sonnei) | MIC50 (Escherichia coli)
2 µg/mL: MIC (Enterococcus faecium [6]) | MIC50 [14]
1 µg/mL: MIC50 (Klebsiella aerogenes) | MIC50 [11] | MIC50 (Streptococcus equinus) | MIC90 (Streptococcus equinus) | MIC50 (Pseudomonas aeruginosa) | MIC90 (Enterobacter cloacae) | MIC90 (Streptococcus pneumoniae [19]) | MIC90 (Escherichia coli) | MIC50 (Klebsiella pneumoniae [21])
0.004 µg/mL: MIC50 (Neisseria meningitidis) | MIC50 (Neisseria gonorrhoeae)
4 µg/mL: MIC50 (Streptococcus pneumoniae [8]) | MIC90 (Streptococcus pneumoniae [8]) | MIC90 (Serratia marcescens) | MIC50 [12] | MIC50 (Staphylococcus aureus [20]) | MIC90 (Proteus mirabilis)
0.06 µg/mL: MIC50 (Klebsiella pneumoniae [1]) | MIC (Finegoldia magna) | MIC (Proteus vulgaris) | MIC [9] | MIC90 (Salmonella typhimurium) | MIC90 (Citrobacter koseri) | MIC50 (Enterobacter cloacae) | MIC90 (Shigella sonnei)
0.015 µg/mL: MIC90 (Haemophilus influenzae [2]) | MIC50 (Haemophilus influenzae [7]) | MIC90 (Haemophilus influenzae [7]) | MIC (Fusobacterium sp.)
16 µg/mL: MIC90 (Acinetobacter sp.) | MIC90 [12] | MIC90 (Staphylococcus aureus [16]) | MIC90 (Klebsiella pneumoniae [21])
0.25 µg/mL: MIC50 (Streptococcus pneumoniae [3]) | MIC (Enterococcus faecalis [4]) | MIC50 [10] | MIC50 (Prevotella buccae) | MIC50 (Serratia marcescens) | MIC50 (Prevotella corporis) | MIC50 (Corynebacterium sp.) | MIC50 (Prevotella sp.) | MIC50 (Morganella morganii) | MIC50 (Streptococcus pneumoniae [17]) | MIC50 (Streptococcus pneumoniae [19]) | MIC50 (Streptococcus pyogenes) | MIC50 (Proteus mirabilis)
8 µg/mL: MIC (Staphylococcus aureus [5]) | MIC90 [11] | MIC (Enterococcus faecalis [13]) | MIC50 (Staphylococcus aureus [16]) | MIC90 (Staphylococcus aureus [20])
0.008 µg/mL: MIC50 (Haemophilus influenzae [2]) | MIC90 (Neisseria meningitidis) | MIC90 (Neisseria gonorrhoeae) | MIC50 (Legionella pneumophila) | MIC90 (Legionella pneumophila)
0.5 µg/mL: MIC90 (Klebsiella pneumoniae [1]) | MIC90 (Streptococcus pneumoniae [3]) | MIC90 [10] | MIC50 (Streptococcus salivarius) | MIC90 (Streptococcus salivarius) | MIC90 (Prevotella buccae) | MIC90 (Prevotella corporis) | MIC90 (Prevotella sp.) | MIC90 (Streptococcus pneumoniae [17]) | MIC50 (Clostridium perfringens) | MIC90 (Clostridium perfringens) | MIC90 (Streptococcus pyogenes) | MIC50 (Streptococcus mitis) | MIC90 (Streptococcus mitis)
64 µg/mL: MIC90 (Pseudomonas aeruginosa) | MIC90 (Enterococcus faecium [15])
32 µg/mL: MIC90 (Klebsiella aerogenes) | MIC90 (Corynebacterium sp.) | MIC90 [14] | MIC50 (Enterococcus faecium [15]) | MIC90 (Morganella morganii)

Cc1c(N2CC[C@@H]([C@H](C)N)C2)c(F)cc2c(=O)n(N)c(=O)n(C3CC3)c12
0.06 µg/mL: MIC (Enterococcus faecalis [4]) | MIC90 (Streptococcus pneumoniae [8]) | MIC (Fusobacterium sp.) | MIC90 (Streptococcus pneumoniae [17]) | MIC [18]
0.5 µg/mL: MIC (Enterococcus faecium [6]) | MIC50 (Salmonella typhimurium) | MIC90 (Neisseria meningitidis) | MIC90 (Neisseria gonorrhoeae) | MIC50 (Shigella sonnei) | MIC90 (Staphylococcus aureus [16]) | MIC50 (Clostridium perfringens)
0.03 µg/mL: MIC (Finegoldia magna) | MIC50 (Streptococcus pneumoniae [3]) | MIC90 (Streptococcus pneumoniae [3]) | MIC50 (Streptococcus pneumoniae [8]) | MIC [9] | MIC50 (Streptococcus salivarius) | MIC90 (Streptococcus salivarius) | MIC50 (Streptococcus equinus) | MIC90 (Streptococcus equinus) | MIC50 (Streptococcus pneumoniae [17]) | MIC50 (Streptococcus pneumoniae [19]) | MIC90 (Streptococcus pneumoniae [19]) | MIC50 (Streptococcus pyogenes) | MIC90 (Streptococcus pyogenes) | MIC50 (Streptococcus mitis) | MIC90 (Streptococcus mitis)
16 µg/mL: MIC90 (Serratia marcescens) | MIC90 [12]
8 µg/mL: MIC90 (Klebsiella aerogenes) | MIC50 [11] | MIC90 (Acinetobacter sp.) | MIC90 (Morganella morganii) | MIC90 (Klebsiella pneumoniae [21])
1 µg/mL: MIC (Proteus vulgaris) | MIC90 [10] | MIC90 (Prevotella buccae) | MIC90 (Salmonella typhimurium) | MIC90 (Prevotella corporis) | MIC50 (Acinetobacter sp.) | MIC50 (Enterococcus faecium [15]) | MIC90 (Prevotella sp.) | MIC50 (Citrobacter koseri) | MIC50 (Enterobacter cloacae) | MIC90 (Shigella sonnei) | MIC50 (Proteus mirabilis) | MIC50 (Escherichia coli)
32 µg/mL: MIC90 (Pseudomonas aeruginosa)
2 µg/mL: MIC50 (Klebsiella pneumoniae [1]) | MIC50 (Serratia marcescens) | MIC90 (Enterococcus faecium [15]) | MIC50 (Morganella morganii) | MIC90 (Clostridium perfringens) | MIC90 (Proteus mirabilis) | MIC90 (Escherichia coli) | MIC50 (Klebsiella pneumoniae [21])
0.125 µg/mL: MIC50 (Haemophilus influenzae [2]) | MIC (Staphylococcus aureus [5]) | MIC50 (Haemophilus influenzae [7]) | MIC (Enterococcus faecalis [13]) | MIC50 [14] | MIC90 [14] | MIC50 (Staphylococcus aureus [20])
64 µg/mL: MIC90 [11]
4 µg/mL: MIC90 (Klebsiella pneumoniae [1]) | MIC50 (Klebsiella aerogenes) | MIC50 [12] | MIC50 (Pseudomonas aeruginosa) | MIC90 (Citrobacter koseri) | MIC90 (Enterobacter cloacae)
0.25 µg/mL: MIC90 (Haemophilus influenzae [2]) | MIC90 (Haemophilus influenzae [7]) | MIC50 [10] | MIC50 (Prevotella buccae) | MIC50 (Neisseria meningitidis) | MIC50 (Prevotella corporis) | MIC50 (Neisseria gonorrhoeae) | MIC50 (Legionella pneumophila) | MIC90 (Legionella pneumophila) | MIC50 (Corynebacterium sp.) | MIC90 (Corynebacterium sp.) | MIC50 (Prevotella sp.) | MIC50 (Staphylococcus aureus [16]) | MIC90 (Staphylococcus aureus [20])
